Test results from ChEMBL document CHEMBL1125427, “Synthesis of 3-(2-pyridylethyl)benzoxazolinone derivatives: potent analgesic and antiinflammatory compounds inhibiting prostaglandin E2” (1992).

Legend:
Type in all cases: functional
[1] = species on record: Mus musculus; test: Analgesic activity in mice; design: concentration or dose not given beside the values
How it was run: (§1)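 Female albino mice (22 ± 2 g, local breed), groups of eight, dosed orally at 100 mg/kg as a suspension in 5% gum arabic syrup. After 1 h, 3% acetic acid was given ip at 300 mg/kg. Stretches were counted over 10 min, starting 5 min after injection. Percent activity = |n − n'|/n × 100 against syrup-only controls (n = 6).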

[2] = test system: Mus musculus; test: Inhibitory activity against carrageenan induced paw edema in mice; design: concentration or dose not given beside the values
[3] = test system: Mus musculus; test: The compound was evaluated for inhibition of edema induced by arachidonic acid at 1 mg/mL
How it was run: (§2)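 Mice, six per group, dosed orally at 100 mg/kg. After 60 min, 0.01 mL of phlogistic agent (arachidonic acid or bradykinin) was injected subcutaneously into the right hind paw plantar surface. Edema was measured by dial thickness gauge and the effect expressed as percent inhibition.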

[4] = test system: Mus musculus; test: The compound was evaluated for inhibition of edema induced by bradykinin at 100 ug/mL; how it was run: as §2
[5] = test system: Mus musculus; test: The compound was evaluated for inhibition of edema induced by histamine at 10 mg/mL
How it was run: (§3)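 Female albino mice (22 ± 2 g, local breed), six per group, housed in eights with free food and water, acclimatised at least 2 days. Compound given orally at 100 mg/kg; 60 min later 0.01 mL of the phlogistic agent (histamine or serotonin) injected subcutaneously into the right hind paw plantar surface. Paw edema measured with a dial thickness gauge; effect expressed as percent inhibition.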

[6] = test system: Mus musculus; test: The compound was evaluated for inhibition of edema induced by serotonin at 250 ug/mL; how it was run: as §3
[7] = species on record: Mus musculus; test: Analgesic activity in mice.; how it was run: as §1
[8] = test system: Mus musculus; test: Intestinal ulcerogenic activity at a dose of 10 mg/kg; 8 mice were considered for the test
How it was run: (§4)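 Fed animals were gavaged with compound on 3 consecutive days and killed 24 h after the last dose. Intestines were examined for ulcers. Read-out: ulcer incidence per group of 8 and lesion length (mm/mouse ± SE).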

[9] = test system: Mus musculus; test: Inhibitory activity against carrageenan induced mouse paw edema in mice.
[10] = test system: Mus musculus; test: The compound was evaluated for inhibition of edema induced by bradykinin at 100 micro g/mL; how it was run: as §2
[11] = test system: Mus musculus; test: The compound was evaluated for inhibition of edema induced by serotonin at 250 micro g/mL; how it was run: as §3
[12] = test system: Mus musculus; test: Gastric ulcerogenic activity at a dose of 10 mg/kg: 8 mice were considered for the test
How it was run: (§5)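 Mice fasted 24 h with water available. Compound in methyl cellulose vehicle given by oral gavage at 0.5 mL/100 g body weight. Animals were killed after 4 h and stomachs examined for lesions under a dissecting microscope. Read-out: ulcer incidence per group of 8 and lesion length (mm/mouse ± SE).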

[13] = test system: Mus musculus; test: Intestinal ulcerogenic activity at a dose of 10 mg/kg; how it was run: as §4
[14] = test system: Mus musculus; test: Gastric ulcerogenic activity at a dose of 10 mg/kg; how it was run: as §5
[15] = test system: Mus musculus; test: Antiinflammatory activity against CPE in mice following peroral administration of 10 mg/kg; conditions: route oral
How it was run: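 Female albino mice (22 ± 2 g), six per group, dosed orally. After 60 min, 0.01 mL of 2% carrageenan was injected subcutaneously into the right hind paw plantar surface. Edema was read with a dial thickness gauge 3 h later. ED50 was given in mg/kg po with 95% confidence limits.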

| Compound | Analgesic activity [1] [%] | Inhibition [2] [%] | Inhibition [3] [%] | Inhibition [4] [%] | Inhibition [5] [%] | Inhibition [6] [%] | Analgesic activity [7] [%] | Ulcer incidence [8] [number/group] | Inhibition [9] [%] | Inhibition [10] [%] | Inhibition [11] [%] | Ulcer incidence [12] [number/group] | Lesion length [13] [mm mice-1] | Lesion length [14] [mm mice-1] | ED50 [15] [mg/kg] |
| --- | --- | --- | --- | --- | --- | --- | --- | --- | --- | --- | --- | --- | --- | --- | --- |
| CC(=O)c1ccc2c(c1)oc(=O)n2CCc1ccccn1 | 48.74 | 5.6 | – | – | – | – | – | – | – | – | – | – | – | – | – |
| O=C(c1ccccc1Cl)c1cc2oc(=O)n(CCc3ccccn3)c2cc1Cl | 72.67 | 19.7 | 37 | 7.6 | 10 | 9 | – | – | – | – | – | – | – | – | – |
| O=C(c1ccccc1)c1ccc2c(c1)oc(=O)n2CCc1ccccn1 | 79.49 | 37.1 | 32 | 11 | 6 | 9.8 | – | – | – | – | – | – | – | – | – |
| O=C(c1ccc2c(c1)oc(=O)n2CCc1ccncc1)c1ccccc1Cl | 84.35 | 38.6 | 39 | 7 | 7.4 | 10 | – | – | – | – | – | – | – | – | – |
| O=C(c1ccccc1)c1ccc2c(c1)oc(=O)n2CCc1ccncc1 | 85.47 | 46.5 | 36.5 | 10 | 8.5 | 14.1 | – | – | – | – | – | – | – | – | – |
| COc1ccc(C(=O)c2ccc3c(c2)oc(=O)n3CCc2ccncc2)cc1 | 75.21 | 25.9 | 32 | 10 | 8 | 15 | – | – | – | – | – | – | – | – | – |
| CC(=O)Oc1ccccc1C(=O)O [ASPIRIN] | – | – | – | – | – | – | 58.26 | – | – | – | – | – | – | – | – |
| COc1ccc2c(c1)c(CC(=O)O)c(C)n2C(=O)c1ccc(Cl)cc1 [INDOMETHACIN] | – | – | 37 | – | 14.7 | – | – | 8 | 21.1 | 13.4 | 10.3 | 7 | 0.4 | 0.6 | 7.5 |
